Experimental data taken from ChEMBL document CHEMBL2163189, “Discovery and characterization of an inhibitor of glucosylceramide synthase” (J Med Chem, 2012).

Experiments:
[1] = Drug uptake in C57BL6 mouse liver at 10 mg/kg, po after 24 hrs; type: ADME, organism-based; design: dose 10 mg/kg, route oral; details: read-out: Drug uptake
Outline: (§1)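 Male C57BL6 mice, n = 3, given a single oral dose of 10 mpk. Compound levels in tissue or plasma were measured 24 h after the dose. Values are mean ± SD.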

[2] = AUC ( 0 to t) in CD rat at 5 mg/kg; type: ADME, organism-based; design: dose 5 mg/kg; details: plasma
Outline: (§2)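 Female CD rats, n = 3, given 5 mpk. The HCl salt in saline served as both the oral and the iv formulation. Values are mean ± SD.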

[3] = Oral bioavailability in CD rat at 5 mg/Kg; type: ADME, organism-based; details: in vivo; outline: as §2
[4] = Half life in CD rat at 5 mg/kg; type: ADME, organism-based; design: dose 5 mg/kg; details: in vivo; outline: as §2
[5] = Plasma concentration in C57BL6 mouse at 10 mg/kg, po after 24 hrs; type: ADME, organism-based; design: dose 10 mg/kg, route oral; outline: as §1
[6] = Volume of distribution at steady state in CD rat at 5 mg/Kg; type: ADME, organism-based; details: in vivo, read-out: Vdss; outline: as §2
[7] = Clearance in CD rat at 5 mg/kg; type: ADME, organism-based; design: dose 5 mg/kg; details: in vivo; outline: as §2
[8] = Tmax in CD rat at 5 mg/kg; type: ADME, organism-based; design: dose 5 mg/kg; details: in vivo; outline: as §2
[9] = Drug uptake in C57BL6 mouse muscle at 10 mg/kg, po after 24 hrs; type: ADME, organism-based, Muscle tissue; design: dose 10 mg/kg, route oral; details: read-out: Drug uptake; outline: as §1
[10] = Drug uptake in C57BL6 mouse Fat at 10 mg/kg, po after 24 hrs; type: ADME, organism-based; design: dose 10 mg/kg, route oral; details: fat (adipose tissue), read-out: Drug uptake; outline: as §1
[11] = Cmax in CD rat at 5 mg/kg; type: ADME, organism-based; design: dose 5 mg/kg; details: in vivo; outline: as §2
[12] = Metabolic stability in mouse liver microsome assessed as compound conversion at 15 uM after 30 mins; type: ADME; details: liver microsomes, read-out: Drug metabolism
[13] = Plasma concentration in mouse at 100 mg/kg, po after 4 hrs; type: ADME, organism-based; design: dose 100 mg/kg, route oral
Outline: (§3)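 Female nude mice (n = 3) given 100 mpk orally. Plasma compound levels measured 1 and 4 h after dosing, reported as mean ± SD.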

[14] = Plasma concentration in mouse at 100 mg/kg, po after 1 hr; type: ADME, organism-based; design: dose 100 mg/kg, route oral; outline: as §3

Row | Structure (SMILES) | metabolised at 0.5 h, 15 µM [12] | further results
1 | Cl.NC1C[C@H]2CC[C@@H](C1)N2C(=O)[C@H](Cc1ccc(Br)cc1)NC(=O)C1(c2ccc(OC(F)(F)F)cc2)CC1 (stereo partly drawn) | – | concentration at 24 h [1]: 5900 nM; AUC(0-t) [2]: 5.8 µM·h; bioavailability [3]: 88.1%; half-life [4]: 25.3 h; concentration at 24 h [5]: 500 nM; Vd [6]: 19.3 L/kg; clearance [7]: 9.58 mL/min/kg; Tmax [8]: 8 h; concentration at 24 h [9]: 1800 nM; concentration at 24 h [10]: 800 nM; Cmax [11]: 300 nM
2 | NC1CCN(C(=O)[C@H](Cc2ccc(Br)cc2)NC(=O)C2(c3ccc(Cl)cc3Cl)CC2)CC1 | 50% | –
3 | NC1C[C@H]2CC[C@@H](C1)N2C(=O)[C@H](Cc1ccc(Br)cc1)NC(=O)C1(c2ccc(OC(F)(F)F)cc2)CC1 (stereo partly drawn) | 7% | –
4 | CN1CCN(C(=O)[C@H](Cc2c[nH]c3ccccc23)NC(=O)C2(c3ccc(Cl)cc3Cl)CC2)CC1 | 90% | concentration at 4 h [13]: 700 nM; concentration at 1 h [14]: 900 nM
5 | CN1CCN(C(=O)[C@H](Cc2ccc(Cl)cc2Cl)NC(=O)C2(c3ccc(Cl)cc3Cl)CC2)CC1 | 80% | concentration at 4 h [13]: 5800 nM; concentration at 1 h [14]: 4200 nM
6 | CN1CCN(C(=O)[C@H](Cc2ccc(Cl)cc2)NC(=O)C2(c3ccc(Cl)cc3Cl)CC2)CC1 | 73% | –
7 | O=C([C@H](Cc1ccc(Cl)cc1Cl)NC(=O)C1(c2ccc(Cl)cc2Cl)CC1)N1CCNCC1 | 10% | –
8 | C[C@H]1CN(C(=O)[C@H](Cc2ccc(Cl)cc2Cl)NC(=O)C2(c3ccc(Cl)cc3Cl)CC2)CCN1 | 40% | –
9 | CN(C)CCN(C)C(=O)[C@H](Cc1ccc(Br)cc1)NC(=O)C1(c2ccc(Cl)cc2Cl)CC1 | 90% | –

More lines, main results first:

Row | metabolised at 0.5 h, 15 µM [12] | Structure (SMILES) | further results
10 | 30% | O=C([C@H](Cc1ccc(Br)cc1)NC(=O)C1(c2ccc(Cl)cc2Cl)CC1)N1CCC(O)CC1 | –
11 | 10% | NC1CCCC(NC(=O)[C@H](Cc2ccc(Cl)cc2Cl)NC(=O)C2(c3ccc(Cl)cc3Cl)CC2)C1 (stereo partly drawn) | –
12 | 20% | NC1C[C@H]2CC[C@@H](C1)N2C(=O)[C@H](Cc1ccc(Cl)cc1Cl)NC(=O)C1(c2ccc(Cl)cc2Cl)CC1 (stereo partly drawn) | –
13 | 20% | NC1C[C@H]2CC[C@@H](C1)N2C(=O)[C@H](Cc1ccc(Br)cc1)NC(=O)C1(c2ccc(Cl)cc2Cl)CC1 (stereo partly drawn) | –
14 | 8% | NC1C[C@H]2CC[C@@H](C1)N2C(=O)[C@H](Cc1ccc(Cl)cc1Cl)NC(=O)C1(c2ccc(OC(F)(F)F)cc2)CC1 (stereo partly drawn) | –
15 | 50% | CN1CCN(C(=O)[C@H](COCc2ccccc2)NC(=O)C2(c3ccc(Cl)cc3Cl)CC2)CC1 | –
16 | 80% | CN1CCN(C(=O)[C@H](Cc2ccccc2)NC(=O)C2(c3ccc(Cl)cc3Cl)CC2)CC1 | –
17 | 90% | CN1CCN(C(=O)[C@H](Cc2ccc(Br)cc2)NC(=O)C2(c3ccc(Cl)cc3Cl)CC2)CC1 | –
18 | 30% | C[C@@H]1CN(C(=O)[C@H](Cc2ccc(Cl)cc2Cl)NC(=O)C2(c3ccc(Cl)cc3Cl)CC2)CCN1 | –
19 | 70% | CN(C)CCN(C)C(=O)[C@H](Cc1ccc(Cl)cc1Cl)NC(=O)C1(c2ccc(Cl)cc2Cl)CC1 | –
